Results as given in ChEMBL document CHEMBL3046492, “Synthesis, insecticidal, and acaricidal activities of novel 2-aryl-pyrrole derivatives containing ester groups” (2008).

What was measured:
Assay type in all cases: functional
Tetranychus cinnabarinus [1] = experiment: Acaricidal activity against adult Tetranychus cinnabarinus (carmine spider mite) in sieva bean plants assessed as mortality at 200 mg/kg treated for 3 secs measured after 2 days; conditions: 48 h
Culex pipiens pallens [2] = experiment: Insecticidal activity against fourth-instar larval stage of Culex pipiens pallens (mosquito) assessed as mortality at 0.10 mg/kg at 25 +/-1 degC after 2 days; conditions: 48 h
Summary of the method: (§1)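 Test solutions were prepared by adding 1 mL of each concentrated dilution to 99 mL water. Bioassays were run at 25 ± 1 °C on laboratory-reared insects.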

Culex pipiens pallens [3] = experiment: Insecticidal activity against fourth-instar larval stage of Culex pipiens pallens (mosquito) assessed as mortality at 0.25 mg/kg at 25 +/-1 degC after 2 days; conditions: 48 h; summary of the method: as §1
Culex pipiens pallens [4] = experiment: Insecticidal activity against fourth-instar larval stage of Culex pipiens pallens (mosquito) assessed as mortality at 0.50 mg/kg at 25 +/-1 degC after 2 days; conditions: 48 h; summary of the method: as §1
Mythimna separata [5] = experiment: Insecticidal activity against fourth-instar larval stage of Mythimna separata (Oriental armyworm) in compound pretreated corn leaves assessed as mortality at 5 mg/kg at 25 +/-1 degC measured after 2 days
Mythimna separata [6] = experiment: Insecticidal activity against fourth-instar larval stage of Mythimna separata (Oriental armyworm) in compound pretreated corn leaves assessed as mortality at 10 mg/kg at 25 +/-1 degC measured after 2 days
Mythimna separata [7] = experiment: Insecticidal activity against fourth-instar larval stage of Mythimna separata (Oriental armyworm) in compound pretreated corn leaves assessed as mortality at 20 mg/kg at 25 +/-1 degC measured after 2 days
Tetranychus cinnabarinus [8] = experiment: Acaricidal activity against adult Tetranychus cinnabarinus (carmine spider mite) in sieva bean plants assessed as mortality at 50 mg/kg treated for 3 secs measured after 2 days; conditions: 48 h
Tetranychus cinnabarinus [9] = experiment: Acaricidal activity against adult Tetranychus cinnabarinus (carmine spider mite) in sieva bean plants assessed as mortality at 100 mg/kg treated for 3 secs measured after 2 days; conditions: 48 h

Compound | mortality at 200 mg/kg (Tetranychus cinnabarinus [1]) | mortality at 0.1 mg/kg (Culex pipiens pallens [2]) | mortality at 0.25 mg/kg (Culex pipiens pallens [3]) | mortality at 0.5 mg/kg (Culex pipiens pallens [4]) | mortality at 5 mg/kg (Mythimna separata [5]) | mortality at 10 mg/kg (Mythimna separata [6]) | mortality at 20 mg/kg (Mythimna separata [7]) | mortality at 50 mg/kg (Tetranychus cinnabarinus [8]) | mortality at 100 mg/kg (Tetranychus cinnabarinus [9])
CC(=O)OCn1c(-c2ccc(Cl)cc2)c(C#N)c(Br)c1C(F)(F)F | 0% | 100% | 100% | 100% | 0% | 90% | 100% | – | –
N#Cc1c(Br)c(C(F)(F)F)n(COC=O)c1-c1ccc(Cl)cc1 | 100% | 50% | 100% | 100% | 0% | 100% | 100% | 82% | 89%
CCC(=O)OCn1c(-c2ccc(Cl)cc2)c(C#N)c(Br)c1C(F)(F)F | 100% | 100% | 100% | 100% | 0% | 90% | 100% | 88% | 92%
CCCC(=O)OCn1c(-c2ccc(Cl)cc2)c(C#N)c(Br)c1C(F)(F)F | 100% | 100% | 100% | 100% | 0% | 100% | 100% | 100% | 100%
CC(C)C(=O)OCn1c(-c2ccc(Cl)cc2)c(C#N)c(Br)c1C(F)(F)F | 100% | – | – | – | 0% | 100% | 100% | 100% | 100%
CCCCC(=O)OCn1c(-c2ccc(Cl)cc2)c(C#N)c(Br)c1C(F)(F)F | 100% | 100% | 100% | 100% | 0% | 100% | 100% | 100% | 100%
N#Cc1c(Br)c(C(F)(F)F)n(COC(=O)c2ccccc2)c1-c1ccc(Cl)cc1 | 100% | 10% | 20% | 100% | 0% | 60% | 100% | 100% | 100%
N#Cc1c(Br)c(C(F)(F)F)n(COC(=O)c2ccc(Cl)cc2)c1-c1ccc(Cl)cc1 | 100% | 10% | 20% | 100% | 10% | 100% | 100% | 100% | 100%
N#Cc1c(Br)c(C(F)(F)F)n(COC(=O)c2ccccc2Cl)c1-c1ccc(Cl)cc1 | 99% | 100% | 100% | 100% | 0% | 35% | 100% | 93% | 95%
Cc1ccc(C(=O)OCn2c(-c3ccc(Cl)cc3)c(C#N)c(Br)c2C(F)(F)F)cc1 | 100% | 100% | 100% | 100% | 0% | 100% | 100% | 100% | 100%
N#Cc1c(Br)c(C(F)(F)F)n(COC(=O)c2ccccc2N)c1-c1ccc(Cl)cc1 | 0% | 100% | 100% | 100% | 0% | 0% | 10% | – | –
N#Cc1c(Br)c(C(F)(F)F)n(COC(=O)c2ccc(N)cc2)c1-c1ccc(Cl)cc1 | 0% | 10% | 10% | 100% | 0% | 0% | 40% | – | –
COc1cccc(C(=O)OCn2c(-c3ccc(Cl)cc3)c(C#N)c(Br)c2C(F)(F)F)c1 | 100% | 50% | 65% | 100% | 0% | 90% | 100% | 50% | 65%
COc1ccc(C(=O)OCn2c(-c3ccc(Cl)cc3)c(C#N)c(Br)c2C(F)(F)F)cc1 | 0% | 20% | 30% | 70% | 0% | 90% | 100% | – | –
N#Cc1c(Br)c(C(F)(F)F)n(COC(=O)c2ccccc2[N+](=O)[O-])c1-c1ccc(Cl)cc1 | 0% | 10% | 20% | 100% | 20% | 100% | 100% | – | –
N#Cc1c(Br)c(C(F)(F)F)n(COC(=O)c2cccc([N+](=O)[O-])c2)c1-c1ccc(Cl)cc1 | 98% | 30% | 40% | 80% | 0% | 0% | 100% | 90% | 94%
N#Cc1c(Br)c(C(F)(F)F)n(COC(=O)c2ccc([N+](=O)[O-])cc2)c1-c1ccc(Cl)cc1 | 95% | 20% | 60% | 100% | 0% | 50% | 100% | 92% | 93%
N#Cc1c(Br)c(C(F)(F)F)n(COC(=O)c2cc([N+](=O)[O-])cc([N+](=O)[O-])c2)c1-c1ccc(Cl)cc1 | 0% | 100% | 100% | 100% | 0% | 0% | 100% | – | –
CC(Oc1ccc(Cl)cc1)C(=O)OCn1c(-c2ccc(Cl)cc2)c(C#N)c(Br)c1C(F)(F)F (stereo not given) | 98% | 100% | 100% | 100% | 0% | 80% | 100% | 94% | 95%
CC(Oc1cccc(Cl)c1)C(=O)OCn1c(-c2ccc(Cl)cc2)c(C#N)c(Br)c1C(F)(F)F (stereo not given) | 98% | 100% | 100% | 100% | 0% | 45% | 100% | 93% | 93%
CC(Oc1cccc([N+](=O)[O-])c1)C(=O)OCn1c(-c2ccc(Cl)cc2)c(C#N)c(Br)c1C(F)(F)F (stereo not given) | 0% | 90% | 100% | 100% | 0% | 85% | 100% | – | –
Cc1cccc(OC(C)C(=O)OCn2c(-c3ccc(Cl)cc3)c(C#N)c(Br)c2C(F)(F)F)c1 (stereo not given) | 100% | 100% | 100% | 100% | 0% | 40% | 100% | 96% | 98%
CC(Oc1ccc(C(C)(C)C)cc1)C(=O)OCn1c(-c2ccc(Cl)cc2)c(C#N)c(Br)c1C(F)(F)F (stereo not given) | 100% | 100% | 100% | 100% | 0% | 30% | 80% | 94% | 96%
N#Cc1c(Br)c(C(F)(F)F)n(COC(=O)C(=O)c2ccccc2)c1-c1ccc(Cl)cc1 | 100% | – | – | – | 0% | 60% | 100% | 79% | 88%
CCOC(=O)OCn1c(-c2ccc(Cl)cc2)c(C#N)c(Br)c1C(F)(F)F | 100% | 100% | 100% | 100% | 0% | 90% | 100% | 84% | 89%
